Results taken from paper PMC2819108 (Bioorganic & medicinal chemistry, 2009).

Legend:
[1] = test system: HUVEC (human umbilical vein endothelial cells); assay: Angiogenesis assay in vitro; type: cell-based; details: 1 μM; 16 h treatment; Fig. 4
Outline: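 HUVEC (1×10^5 cells) seeded on Matrigel in EBM-2 medium and treated with the test compound over several dose ranges (figure panels: 1 and 10 µM, with untreated control). Tube formation was observed after 16 h of treatment.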

rat thoracic aorta rings = assay: Aortic ring assay; details: 5 μM; day 6; Fig. 5
Outline: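 Thoracic aortas from normal 1–2-month-old rats were excised into ice-cold PBS, cleaned of fibroadipose tissue, and cut into 1–1.5 mm cross-sections. Sections were washed five times in PBS, embedded in Matrigel on coverslips, and held 15 min at 37 °C, 5% CO2. EBM2 containing test compound (1–100 µM) was then added. Sprouting was examined on day 6 against an untreated control.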

[2] = test system: 54 human cancer cell lines; assay: NCI human cancer cell proliferation assay; type: cell-based; details: 48 h, read-out: GI50 in 16 of the 54 cell lines
Outline: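 The NCI human tumour cell line panel was exposed to test compound at five concentrations in 10-fold serial dilution for 48 h. Growth inhibition was read as total cell protein by sulforhodamine B assay. GI50 was calculated from log dose-response curves.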

A-10 cells = assay: Loss of microtubules in A-10 cells; type: cell-based; details: 20 μM compound; Fig. 2
MCF-7 cells = assay: Cell cycle assay; type: cell-based, human; details: up to 5 μM; 48 h treatment; Fig. 3
Outline: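 MCF-7 cells at 2×10^5 cells/ml were seeded in DMEM with 5% fetal calf serum and left overnight at 37 °C to attach. Different concentrations of test compound were then added. After 48 h of treatment, cell-cycle distribution was measured by flow cytometry.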

[3] = test system: MCF-7 human breast carcinoma cells; assay: MCF-7 cell proliferation assay; type: cell-based; details: relative to CA-4

Q: With `COc1ccc(/C=C/C(=O)c2cc(OC)c(OC)c(OC)c2)cc1B(O)O` [compound 4, 2-Methoxy-5-[(1E)-3-oxo-3-(3,4,5-trimethoxyphenyl)prop-1-en-1-yl]boronic acid] as the compound, how does the HUVEC tube formation [1] read?
A: Its HUVEC tube formation is “significantly inhibited the tube formation”.

Q: And the “functional angiogenesis in aortic ring assay (sprout formation)” value (rat thoracic aorta rings)?
A: Its value is “dramatically inhibited functional angiogenesis”.

Q: And the GI50 [2]?
A: Its GI50 is 0.01 to 0.2 µM.

Q: And the “effect on interphase microtubule network of A-10 cells” value (A-10 cells)?
A: The value was “extensive thinning of the network of microtubules”.

Q: What about the “effect on MCF-7 cell cycle (G2/M phase arrest)” value (MCF-7 cells) of the same compound?
A: Its value is “did not cause significant G2/M phase arrest”.

Q: How did the “fold less active than CA-4 as inhibitor of MCF-7 cell growth” value [3] turn out when `COc1ccc(/C=C/C(=O)c2cc(OC)c(OC)c(OC)c2)cc1O` [compound 6, (2E)-3-(3-Hydroxy-4-methoxyphenyl)-1-(3,4,5-trimethoxyphenyl) prop-2-en-1-one] was run?
A: The value was 3–4 fold.

Q: What about the “effect on interphase microtubule network of A-10 cells” value (A-10 cells) of the same compound?
A: The value was “complete disappearance of the microtubule network”.
